{"source": "paper PMC8742638", "about": "(Clinical and Translational Science, 2021)", "key": {"[1]": {"type": "in vivo, human", "conditions": "for Tmax: healthy female subjects, median (range); for bioavailability: oral", "outline": "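Healthy female volunteers fasted about 10 h, then took a 100 mg oral tablet. A 13C-labeled microdose (15 µg/ml target, PEG-400 solution diluted in saline, filtered) was infused i.v. 4 h later. Plasma was sampled predose and 1–72 h post-oral, and 5–30 min post-i.v. Concentrations were measured by LC-MS/MS against a 0.0300–15.0 ng/ml calibration (1/x² weighting). Noncompartmental analysis used the actual i.v. dose, assayed from the unflushed infusion line.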"}, "[2]": {"experiment": "Stability and adsorption of the venetoclax microdose solution", "type": "physicochemical", "conditions": "during formulation and process development"}, "[3]": {"conditions": "cited from earlier work"}, "CYP3A4 enzyme": {"test_system": "CYP3A4 enzyme", "conditions": "cited from earlier work"}, "[4]": {"conditions": "100 µg 13C-venetoclax solution for IV infusion, N = 11, mean (%CV)"}, "[5]": {"conditions": "100 µg 13C-venetoclax solution for IV infusion, actual dose, N = 11, mean (%CV)"}, "[6]": {"conditions": "100 mg venetoclax oral tablet, fasting, N = 12, mean (%CV)"}, "[7]": {"conditions": "female, human, plasma, po, 100 mg"}}, "note": "Read-outs that look alike come from different tables or passages of the source.", "data": [{"compound": "[^13C7]‐venetoclax [^13C‐venetoclax]", "values": [{"measurement": "t 1/2", "setting": "[1]; 100 µg 13C-venetoclax solution for IV infusion, N = 11, harmonic mean (pseudo %CV)", "result": "14.4 (5.5) h"}, {"measurement": "AUCinf", "setting": "[1]; [4]", "result": "0.036 (39%) µg·h/ml"}, {"measurement": "AUCt", "setting": "[1]; [4]", "result": "0.034 (37%) µg·h/ml"}, {"measurement": "Cmax", "setting": "[1]; [4]", "result": "0.019 (19%) µg/ml"}, {"measurement": "AUCinf/dose", "setting": "[1]; [5]", "result": "324 (37%) (ng·h/ml)/mg"}, {"measurement": "AUCt/dose", "setting": "[1]; [5]", "result": "310 (36%) (ng·h/ml)/mg"}, {"measurement": "Cmax/dose", "setting": "[1]; [5]", "result": "176 (16%) (ng/ml)/mg"}]}, {"compound": "CC1(C)CCC(CN2CCN(c3ccc(C(=O)NS(=O)(=O)c4ccc(NCC5CCOCC5)c([N+](=O)[O-])c4)c(Oc4cnc5[nH]ccc5c4)c3)CC2)=C(c2ccc(Cl)cc2)C1", "note": "[venetoclax]", "values": [{"measurement": "AUCinf/dose", "setting": "[1]; [6]", "result": "19.3 (45%) (ng·h/ml)/mg"}, {"measurement": "Cmax/dose", "setting": "[1]; [6]", "result": "1.49 (47%) (ng/ml)/mg"}, {"measurement": "Tmax", "setting": "[1]; 100 mg venetoclax oral tablet, fasting, N = 12", "result": "4.2 (4.0–6.0) h"}, {"measurement": "half-life", "setting": "[1]; female, human, plasma, iv, 100 µg, t 1/2, 100 µg 13C-venetoclax solution for IV infusion, N = 11, harmonic mean (pseudo %CV)", "result": "~14", "unit": "h"}, {"measurement": "bioavailability", "setting": "[1]; female, human, plasma, 100 mg", "result": 5.4, "unit": "%"}, {"measurement": "AUC(0-inf)", "setting": "[1]; [7]", "result": 1930, "unit": "ng·h/mL"}, {"measurement": "AUC(0-t)", "setting": "[1]; [7]", "result": 1850, "unit": "ng·h/mL"}, {"measurement": "Cmax", "setting": "[1]; [7]", "result": 149, "unit": "ng/mL"}, {"measurement": "Tmax", "setting": "[1]; female, human, plasma, po, 100 mg, Tmax, 100 mg venetoclax oral tablet, fasting, N = 12", "result": "~4", "unit": "h"}, {"measurement": "half-life", "setting": "[1]; female, human, plasma, po, 100 mg, t 1/2, 100 mg venetoclax oral tablet, fasting, N = 12, harmonic mean (pseudo %CV)", "result": "~14", "unit": "h"}, {"measurement": "fraction metabolized by the liver in a single pass", "setting": "[1]; from hepatic extraction ratio", "result": 6, "unit": "%"}, {"measurement": "bioavailability", "setting": "[1]; human, plasma", "result": "18 to 28", "unit": "%"}, {"measurement": "adsorptive losses on the infusion line", "setting": "[2]", "result": "1 to 2", "unit": "µg/mL"}, {"measurement": "pharmacokinetic linearity", "setting": "[3]", "result": "linear between 150 and 800 mg dose"}, {"measurement": "terminal half-life", "setting": "[3]", "result": 16, "unit": "h"}, {"measurement": "time to reach Cmax after dosing", "setting": "[3]", "result": "6 to 8", "unit": "h"}, {"measurement": "metabolism", "setting": "CYP3A4 enzyme", "result": "predominantly metabolized by the CYP3A4 enzyme"}]}]}
